Measured values pooled from the literature.
Compare with care: the assays were run in different laboratories.
Target: Transient receptor potential cation channel subfamily M member 6 (TRPM6, Homo sapiens, UniProt Q9BX84)

| SMILES | test | setting | remaining binding [%] |
| --- | --- | --- | --- |
| O=C(c1ccc(Nc2ncc(Cl)c(-c3ccc(Cl)s3)n2)cc1)N1CCC(N2CCCC2)CC1 | binding, competition with immobilised ligand | 1 µM | 100 |
| COc1ncc2cc3ccccc3nc2c1C#N | cell-free assay, competition with immobilised ligand | 5 µM | 92 |
| COc1cnc(Nc2cccc(S(N)(=O)=O)c2)nc1N1CCN(c2ccccc2)C(=O)C1 | binding, competition with immobilised ligand | 1 µM | 93 |
| CN(C)c1ncc(F)c(-c2cnn3ncccc23)n1 | binding | 1 µM | 100 |
| C[C@@H](c1ccc(-n2cnc3c(N)ncnc32)cc1)N1CCc2nn(C)c(Cc3ccccc3)c2C1=O | binding, competition with immobilised ligand | 0.1 µM | 76 |
| CCN1CCN(Cc2ccc(C(=O)Nc3ccc(C)c(Oc4ccc5c(c4)CC(=O)N5)c3)cc2C(F)(F)F)CC1 | binding, competition with immobilised ligand | 1 µM | 100 |
| O=C(NCC1CCOCC1)c1n[nH]cc1NC(=O)c1c(F)cccc1F | binding, competition with immobilised ligand | 1 µM | 85 |
| O=C(NCCCN1CCOCC1)c1ccc(Nc2nccc(-c3cc4ccccc4s3)n2)cc1 | binding, competition with immobilised ligand | 1 µM | 100 |
| COc1ccnn2ncc(-c3ccnc(N(C)C)n3)c12 | binding | 1 µM | 82 |
| O=C(O)[C@H]1[C@H](Cn2nnc3ccccc3c2=O)CC[C@@H]1C(=O)c1ccc(OCCC2CCOCC2)cc1 | cell-free assay, competition with immobilised ligand | 1 µM | 100 |
| CNC(=O)[C@@H]1CC[C@@H](n2c(-c3ccc4cnccc4c3)nc3ccc(C(=O)NCc4cccc(C(N)=O)c4)cc32)C1 | binding, competition with immobilised ligand | 1 µM | 83 |
| N#CC1(c2ccccn2)CCN(Cc2cc(C(=O)N3CCCC3)c(=O)n3ccccc23)CC1 | cell-free assay, competition with immobilised ligand | 1 µM | 80 |
| O=C(NCCCN1CCOCC1)c1ccc(Nc2ncc(Cl)c(-c3ccc(Cl)s3)n2)cc1 | binding, competition with immobilised ligand | 1 µM | 100 |
| C[C@@H]1CCN(c2nccc(-c3cnn4ncccc34)n2)C1 | binding | 1 µM | 91 |
| CS(=O)(=O)N1CCCC(NC(=O)[C@H](CCC2CCCCC2)NC(=O)c2ccc(CNC(=O)c3cnc4ccccn34)cc2)C1 (stereo partly drawn) | cell-free assay, competition with immobilised ligand | 0.1 µM | 100 |
| CN(c1nccc(-c2cnn3ncccc23)n1)C1CC1 | binding | 1 µM | 100 |
| C[C@H](c1ccc(F)cc1)N(Cc1cccc(C(=O)O)c1)C(=O)c1cnc2ccccc2c1 | cell-free assay, competition with immobilised ligand | 1 µM | 100 |
| CN(C)c1nccc(-c2cnc3ncccn23)n1 | binding | 1 µM | 75 |
| CN([C@@H]1CCc2c(CC(=O)O)c3cc(S(C)(=O)=O)ccc3n2C1)S(=O)(=O)c1ccc(F)cc1 | cell-free assay, competition with immobilised ligand | 1 µM | 74 |
| N[C@H]1CCN(c2nccc(-c3cnn4ncccc34)n2)C1 | binding | 1 µM | 91 |
| O=C(NS(=O)(=O)c1ccc(NCC2CCOCC2)c([N+](=O)[O-])c1)c1ccc(N2CCN(Cc3ccc(C(F)(F)F)cc3-c3ccc(Cl)cc3)CC2)cc1Oc1cnc2[nH]ccc2c1 | cell-free assay, competition with immobilised ligand | 1 µM | 89 |
